Experimental data from ChEMBL document CHEMBL2429786, “New serotonin 5-HT1A receptor agonists endowed with antinociceptive activity in vivo” (J Med Chem, 2013).
The source made the active and inactive calls. The rule behind the calls is not given here.

Experiments:
[1] = target: 5-hydroxytryptamine receptor 7 (Rattus norvegicus, UniProt P32305); test: Displacement of [3H]-5-CT from 5-HT7 receptor in Sprague-Dawley rat hypothalamus after 120 mins
[2] = target: T1, Muscarinic acetylcholine receptor M2 (Homo sapiens) (UniProt P08172); test: Displacement of [3H]AF-DX 384 from muscarinic M2 receptor (unknown origin) at 1 uM after 60 mins
T1 sequence (whole entry): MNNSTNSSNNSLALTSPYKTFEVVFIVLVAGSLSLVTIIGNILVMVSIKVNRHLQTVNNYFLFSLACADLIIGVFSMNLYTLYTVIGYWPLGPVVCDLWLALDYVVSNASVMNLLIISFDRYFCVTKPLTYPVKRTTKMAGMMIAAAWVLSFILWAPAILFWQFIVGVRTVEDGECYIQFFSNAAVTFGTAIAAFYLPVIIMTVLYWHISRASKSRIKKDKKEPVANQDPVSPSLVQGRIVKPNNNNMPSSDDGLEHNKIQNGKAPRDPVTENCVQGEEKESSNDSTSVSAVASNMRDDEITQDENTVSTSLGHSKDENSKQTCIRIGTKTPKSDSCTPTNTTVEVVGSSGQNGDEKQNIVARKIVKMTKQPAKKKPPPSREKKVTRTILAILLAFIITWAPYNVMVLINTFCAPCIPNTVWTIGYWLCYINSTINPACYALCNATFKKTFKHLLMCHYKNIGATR

Mus musculus = test: Toxicity in CD-1 mouse at 3 mg/kg, ip and 30 mg/kg, po; format: organism-based; details: in vivo
[3] = target: T2, 5-hydroxytryptamine receptor 1A (Homo sapiens, UniProt P08908); test: Agonist activity at human 5-HT1A receptor expressed in human HeLa cells assessed as inhibition of forskolin-stimulated cAMP formation after 10 mins by RIA; format: functional, cell-based
T2 sequence (P08908 whole entry): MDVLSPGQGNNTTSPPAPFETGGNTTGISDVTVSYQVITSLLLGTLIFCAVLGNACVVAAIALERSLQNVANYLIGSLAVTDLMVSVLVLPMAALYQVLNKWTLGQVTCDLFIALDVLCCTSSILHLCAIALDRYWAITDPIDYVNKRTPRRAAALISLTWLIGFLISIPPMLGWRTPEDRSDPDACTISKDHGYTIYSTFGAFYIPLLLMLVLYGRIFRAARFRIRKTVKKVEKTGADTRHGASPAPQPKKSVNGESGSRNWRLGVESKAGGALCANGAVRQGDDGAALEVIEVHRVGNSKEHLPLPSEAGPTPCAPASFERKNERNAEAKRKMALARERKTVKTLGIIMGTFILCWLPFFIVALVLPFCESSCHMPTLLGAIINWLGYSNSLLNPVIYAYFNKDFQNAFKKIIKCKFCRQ

[4] = target: Cannabinoid receptor 2 (Homo sapiens) (UniProt P34972); test: Displacement of [3H]WIN55212-2 from CB2 receptor (unknown origin) at 1 uM after 120 mins
Sequence of Cannabinoid receptor 2 (Homo sapiens) (P34972 whole entry): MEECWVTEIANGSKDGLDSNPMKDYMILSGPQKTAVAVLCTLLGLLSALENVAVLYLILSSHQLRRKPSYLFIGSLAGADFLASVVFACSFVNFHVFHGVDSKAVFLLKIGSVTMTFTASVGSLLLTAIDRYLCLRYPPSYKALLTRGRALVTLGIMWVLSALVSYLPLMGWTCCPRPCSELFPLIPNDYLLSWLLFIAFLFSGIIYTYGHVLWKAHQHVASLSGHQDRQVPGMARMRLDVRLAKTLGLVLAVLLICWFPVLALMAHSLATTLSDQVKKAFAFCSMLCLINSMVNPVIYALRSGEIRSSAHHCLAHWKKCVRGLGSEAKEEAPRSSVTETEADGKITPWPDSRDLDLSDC

Albumin = Albumin (Homo sapiens, UniProt P02768); test: Binding affinity to human serum albumin at 5 uM after 12 mins by HPLC-MS analysis relative to control; format: ADME; details: isolated protein, 0.2 h
Sequence of Albumin (P02768 whole entry): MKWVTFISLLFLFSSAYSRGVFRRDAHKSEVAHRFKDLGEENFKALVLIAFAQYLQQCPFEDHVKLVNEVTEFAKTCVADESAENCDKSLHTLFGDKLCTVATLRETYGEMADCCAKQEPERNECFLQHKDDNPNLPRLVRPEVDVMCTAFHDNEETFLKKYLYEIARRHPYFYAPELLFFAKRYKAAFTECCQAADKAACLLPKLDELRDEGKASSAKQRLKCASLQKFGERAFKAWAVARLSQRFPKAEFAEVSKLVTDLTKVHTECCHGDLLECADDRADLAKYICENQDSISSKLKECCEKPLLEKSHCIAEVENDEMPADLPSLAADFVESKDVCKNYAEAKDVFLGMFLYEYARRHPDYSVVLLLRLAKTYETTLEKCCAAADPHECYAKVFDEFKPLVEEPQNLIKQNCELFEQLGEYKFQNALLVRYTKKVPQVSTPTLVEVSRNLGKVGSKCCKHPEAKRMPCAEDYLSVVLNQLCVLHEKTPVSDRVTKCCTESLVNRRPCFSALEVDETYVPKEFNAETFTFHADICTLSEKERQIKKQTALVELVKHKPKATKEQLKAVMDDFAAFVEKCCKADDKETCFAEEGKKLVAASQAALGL

[5] = target: Mu-type opioid receptor (Homo sapiens) (UniProt P35372); test: Displacement of [3H]DAMGO from mu opioid receptor (unknown origin) at 1 uM after 120 mins
Sequence of Mu-type opioid receptor (Homo sapiens) (P35372 whole entry): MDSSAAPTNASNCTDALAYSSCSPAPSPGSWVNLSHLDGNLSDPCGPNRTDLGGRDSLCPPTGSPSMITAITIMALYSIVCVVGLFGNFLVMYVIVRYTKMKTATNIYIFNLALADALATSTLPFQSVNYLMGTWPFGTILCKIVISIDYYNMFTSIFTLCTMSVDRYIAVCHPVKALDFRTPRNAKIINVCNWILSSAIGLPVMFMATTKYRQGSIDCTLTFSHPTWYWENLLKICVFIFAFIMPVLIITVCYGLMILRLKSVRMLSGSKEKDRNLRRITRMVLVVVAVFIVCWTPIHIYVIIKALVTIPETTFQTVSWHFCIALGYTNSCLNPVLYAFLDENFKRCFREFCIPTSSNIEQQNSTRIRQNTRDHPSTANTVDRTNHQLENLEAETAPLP

[6] = Half life in human liver microsomes at 1 to 5 uM by HPLC-MS analysis; format: ADME, Microsome
Method in brief: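 Incubation mixtures pre-equilibrated at 37 °C with NADPH and MgCl2, then rat or human liver microsomes added to start the reaction. Aliquots were withdrawn and quenched at several time points, and percent parent remaining was measured by HPLC-MS and plotted against time. t1/2 was taken from the slope of peak area over time and used to calculate CLint.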

Sequence of 5-hydroxytryptamine receptor 7 (P32305 whole entry): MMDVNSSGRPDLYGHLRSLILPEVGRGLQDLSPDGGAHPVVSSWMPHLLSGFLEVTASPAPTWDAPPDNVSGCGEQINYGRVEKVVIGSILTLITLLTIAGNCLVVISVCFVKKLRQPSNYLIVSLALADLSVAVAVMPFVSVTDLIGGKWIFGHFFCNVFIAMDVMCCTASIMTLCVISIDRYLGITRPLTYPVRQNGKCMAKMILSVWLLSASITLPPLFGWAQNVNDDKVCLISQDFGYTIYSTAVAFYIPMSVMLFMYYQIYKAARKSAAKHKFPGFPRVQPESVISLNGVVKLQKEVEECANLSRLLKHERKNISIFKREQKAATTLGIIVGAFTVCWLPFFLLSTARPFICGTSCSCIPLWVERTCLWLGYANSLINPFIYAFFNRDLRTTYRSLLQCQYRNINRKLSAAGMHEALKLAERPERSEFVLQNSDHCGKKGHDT

Ki [1]: 16.9 nM | inhibition [2]: inactive | EC50 [3]: 19 nM | inhibition [4]: inactive | Activity (Albumin): 25% | inhibition [5]: inactive | half-life at up to 5 µM [6]: 2.98 h
SMILES: CCOc1ccccc1OCCNCCCCN1C(=O)C2CCCN2C1=O.Cl (stereo not drawn)
Activity (Mus musculus): Non-toxic
